Consider 2 compounds from ChEMBL document CHEMBL1275590, “Novel arylimidamides for treatment of visceral leishmaniasis” (Antimicrob Agents Chemother, 2010).

Series [1] has as its system Mus musculus. Kind of series: Renal toxicity in BALB/c mouse assessed as blood urea nitrogen level in serum at 25 mg/kg/day, po administered for five days (Rvb= 29 mg/dl). In kind it is organism-based. Further details: route oral. Conditions: in vivo. In short, it runs like this:
(§1)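 Female BALB/c mice (n = 5 per dose), dosed once daily for 5 consecutive days p.o. (20 ml/kg) or i.v. (10 ml/kg) with compound in sterile water, prepared fresh daily under yellow light. Vehicle controls n = 5 per route. Clinical observations, body weights, serum chemistry and hematology on day 6 before necropsy; histopathology of formalin-fixed tissues. Chemistry analysed by one-way ANOVA with Dunnett's posttest.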

In series [2] the test system is Mus musculus. Kind of series: Toxicity in BALB/c mouse assessed as liver necrosis at 150 mg/kg/day, po. The series is classed as organism-based. Further details: route oral. To be noted: in vivo. A digest of the protocol:
as §1

A short description of series [3]: Half life in mouse liver microsome by HPLC-MS/MS analysis in presence of 10 uM NADPH. In kind it is ADME. To be noted: liver microsomes. In short, it runs like this:
(§2)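 Pooled liver microsomes (human, mouse, rat) with NADPH. Substrate added from DMSO to final 0.1, 1.0 or 10 μM, with 0.5% (vol/vol) organic solvent. Incubated at 37°C for up to 60 min. Stopped with 2 volumes of 7:1 methanol-water containing 0.1% TFA and 30 nM internal standard, then centrifuged. Remaining substrate was measured by HPLC-MS/MS, and t1/2 was obtained by one-phase exponential decay fit (t1/2 = 0.693/k).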

Series [4] has as its system Mus musculus. In words: Hepatotoxicity in BALB/c mouse assessed as AST level in serum at 20 mg/kg/day, iv administered for five days (Rvb= 65 U/L). In kind it is toxicity, organism-based. Further details: route intravenous. Conditions: in vivo.
Series [5] concerns Leishmania donovani. In words: Antileishmanial activity against Leishmania donovani axenic amastigotes. In kind it is functional, organism-based.
In series [6] the test system is Leishmania donovani. In words: Antileishmanial activity against antimony resistant Leishmania donovani MC8-R infected in mouse J774 macrophage. The series is classed as functional, organism-based.
Series [7] concerns Mus musculus. Kind of series: Hepatotoxicity in BALB/c mouse assessed as ALT level in serum at 25 mg/kg/day, po administered for five days (Rvb= 36 U/L). In kind it is toxicity, organism-based. The arrangement: route oral. Conditions: in vivo.
Series [8] has as its system Mus musculus. In words: Hepatotoxicity in BALB/c mouse assessed as AST level in serum at 50 mg/kg/day, po administered for five days (Rvb= 70 U/L). Conditions: in vivo. Further details: route oral. In kind it is toxicity, organism-based.
Series [9] is described as follows: Half life in human liver microsome by HPLC-MS/MS analysis in presence of 10 uM NADPH. In kind it is ADME. To be noted: liver microsomes. A digest of the protocol:
as §2

For series [10], the system named is Leishmania donovani. Kind of series: Antileishmanial activity against […] Leishmania donovani AG83-S infected in mouse J774 macrophage. The series is classed as functional, organism-based.
Series [11] relates to Mus musculus. Kind of series: Hepatotoxicity in BALB/c mouse assessed as ALT level in serum at 5 mg/kg/day, iv administered for five days (Rvb= 34 U/L). The series is classed as toxicity, organism-based. Further details: route intravenous. To be noted: in vivo.
A short description of series [12]: Half life in human liver microsome by HPLC-MS/MS analysis in presence of 0.1 uM NADPH. In kind it is ADME. To be noted: liver microsomes. A digest of the protocol: (§3)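 Pooled liver microsomes with NADPH. Substrate at final 0.1, 1.0 and 10 μM with 0.5% DMSO, incubated up to 60 min at 37°C. Reactions were stopped with 7:1 methanol-water containing 0.1% TFA and 30 nM internal standard. Remaining substrate was measured by HPLC-MS/MS, and t1/2 came from a one-phase exponential decay fit.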

The nature of series [13]: Half life in human liver microsome by HPLC-MS/MS analysis in presence of 1 uM NADPH. To be noted: liver microsomes. The series is classed as ADME. A digest of the protocol:
as §3

The nature of series [14]: Half life in golden Syrian hamster liver microsome by HPLC-MS/MS analysis in presence of 1 uM NADPH. The series is classed as ADME, Mesocricetus auratus. To be noted: liver microsomes. In short, it runs like this:
as §3

The subject of series [15] is Mus musculus. Kind of series: Hepatotoxicity in BALB/c mouse assessed as AST level in serum at 5 mg/kg/day, iv administered for five days (Rvb= 65 U/L). To be noted: in vivo. The series is classed as toxicity, organism-based. The arrangement: route intravenous.
The nature of series [16]: Cmax in Swiss Webster mouse at 1 mg/kg, iv by HPLC-MS/MS analysis. The arrangement: dose 1 mg/kg, route intravenous. Conditions: in vivo. The series is classed as ADME, organism-based. In short, it runs like this:
(§4)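 Male Swiss Webster mice, n = 3 per time point. For i.v., the compound was dissolved in sterile water, diluted 1:1 with 2× saline, and given as a tail-vein bolus over ~10–20 s. For p.o., it was given by gavage in sterile water. Dose volume was 5 ml/kg. Terminal plasma was taken from 5 min to 72 h and measured by HPLC-MS/MS (calibration 2.5–10,000 nM). Parameters came from noncompartmental analysis.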

Series [17] can be described thus: Half life in mouse liver microsome by HPLC-MS/MS analysis in presence of 1 uM NADPH. In kind it is ADME. To be noted: liver microsomes. In short, it runs like this: as §2
The test system of series [18] is Leishmania donovani. In words: Antileishmanial activity against antimony resistant Leishmania donovani MC4-R infected in mouse J774 macrophage. The series is classed as functional, organism-based.
Series [19] can be described thus: Half life in Swiss Webster mouse at 70 mg/kg, po by HPLC-MS/MS analysis. The series is classed as ADME, organism-based. Further details: dose 70 mg/kg, route oral. To be noted: in vivo. In short, it runs like this:
as §4

The nature of series [20]: Tmax in Swiss Webster mouse at 70 mg/kg, po by HPLC-MS/MS analysis. The series is classed as ADME, organism-based. Further details: dose 70 mg/kg, route oral. To be noted: in vivo. In short, it runs like this:
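Male Swiss Webster mice (n = 3 per time point), single dose by oral gavage (sterile water solution) or tail-vein bolus i.v. (water diluted 1:1 with 2× saline, over ~10–20 s); dose volume 5 ml/kg. Terminal blood sampled from 5 min to 72 h postdose; plasma quantified by HPLC-MS/MS (positive-ion SRM). Noncompartmental analysis gave Cmax, Tmax, AUC0-∞, CL, Vss; bioavailability from p.o. versus i.v. exposure.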

Series [21] deals with Leishmania donovani. Kind of series: Antileishmanial activity against Leishmania donovani WR378 infected in golden Syrian hamster assessed as reduction in spleen parasitemia at 30 mg/kg/day, po administered for five days. The series is classed as functional. Conditions: 120 h. In short, it runs like this: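 11-day golden hamster VL model adapted from an 8-day method, using L. donovani WR378 metacyclic promastigotes. Dosing was oral, once daily for 5 days. Animals were euthanized on day 11 post-infection. Liver, spleen and femoral bone marrow (flushed with Schneider's medium) were harvested.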

Series [22] can be described thus: Induction of mutagenicity in Salmonella serovar Typhimurium TA 98 assessed as number of revertant colonies at 5 ug by Ames assay in presence of Aroclor 1254-induced rat liver S9 metabolic activation system. The series is classed as toxicity, subcellular, Salmonella enterica subsp. enterica serovar Typhimurium. A digest of the protocol: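 Plate incorporation test, S. Typhimurium TA98 (and TA100), with or without Aroclor 1254-induced rat liver S9 (10% vol/vol). Compound dissolved in sterile water, serially diluted to 1–1,000 or 1–500 μg/plate. Positive controls: 2-nitrofluorene and sodium azide without S9, 2-aminoanthracene with S9; water and DMSO vehicle controls. Revertant colonies and background lawn scored; mutagen if mean revertants ≥2-fold solvent control. Single experiment.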

Series [23] can be described thus: Induction of mutagenicity in Salmonella serovar Typhimurium TA 98 assessed as number of revertant colonies at 1 ug by Ames assay. To be noted: in vivo. The series is classed as toxicity, Salmonella enterica subsp. enterica serovar Typhimurium. A digest of the protocol:
(§5)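 Ames plate incorporation with S. Typhimurium TA98 and TA100, with or without Aroclor 1254-induced rat liver S9 (10% vol/vol). Compound was dissolved in sterile water and serially diluted to 1–500 μg/plate. Positive controls were 2-nitrofluorene and sodium azide without S9, and 2-aminoanthracene with S9; sterile water and DMSO served as vehicles. Revertant colonies and background lawn were scored. A mutagen was defined as a mean revertant count at least 2-fold over solvent control. Single experiment.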

Series [24] is described as follows: Induction of mutagenicity in Salmonella serovar Typhimurium TA 98 assessed as number of revertant colonies at 10 ug by Ames assay. The series is classed as toxicity, Salmonella enterica subsp. enterica serovar Typhimurium. To be noted: in vivo. In short, it runs like this: as §5
The nature of series [25]: Induction of mutagenicity in Salmonella serovar Typhimurium TA 100 assessed as number of revertant colonies at 5 ug by Ames assay. The series is classed as toxicity, Salmonella enterica subsp. enterica serovar Typhimurium. Conditions: in vivo. In short, it runs like this:
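Plate incorporation method with TA100, with and without Aroclor 1254-induced rat liver S9 (10% vol/vol). Compound dissolved in sterile water, serially diluted; plates scored for revertant count and background lawn versus controls. Mutagen if mean revertants at least 2-fold over mean solvent control. Positive controls: 2-nitrofluorene and sodium azide without S9, 2-aminoanthracene with S9; water and DMSO vehicles.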

Some results are limits rather than exact numbers.

With `CCOc1cc(NC(=N)c2ccccn2)ccc1-c1ccc(-c2ccc(NC(=N)c3ccccn3)cc2OCC)o1`, the Activity in series [1] was 29 mg/dL; in series [2] it was “Toxic”; in [4], 89 U/L; in series [7] it was 31 U/L; in [8] it was 77 U/L; in series [11], 43 U/L. The Activity in series [15] came out at 80 U/L. The half-life in series [3] is over 120 min; in [9], over 120 min; in series [12], over 120 min; in [13] it was over 120 min; in series [14], over 120 min; in series [17] it was 47 min. Also, the half-maximal inhibitory concentration (IC50) in series [5] came out at 500 nM; in series [6] it was 160 nM; in series [10] it was 130 nM; in series [18] it was 150 nM. Also, in series [16], the Cmax was determined as 370 nM.
Take `CC(C)Oc1cc(NC(=N)c2ccccn2)ccc1-c1ccc(-c2ccc(NC(=N)c3ccccn3)cc2OC(C)C)o1`: the Activity in series [1] was 27 mg/dL; in [22], 48; in series [4], 76 U/L; in [7], 44 U/L; in series [8] it was 90 U/L; in series [23], 38. Moreover, the Activity in series [24] is on record as 29; in series [11] it was 36 U/L; in [15], 76 U/L; in series [25] it was 145. The half-life in series [19] was 2880 min; in [3], over 120 min; in [9] it was over 120 min; in series [12], over 120 min; in series [13], over 120 min; in series [14] it was over 120 min. In series [17], the half-life is over 120 min. For the same compound, the Tmax in [20] came to 1 h. Further, in series [21], the inhibition in vivo at 30 mg/kg/day is 67%. Further, the IC50 in [5] was 500 nM; in series [6], 64 nM; in series [10], 90 nM; in series [18], 76 nM. This compound gave a Cmax in series [16] of 1090 nM.
